In PubChem BioAssay AID588419 (The Scripps Research Institute Molecular Screening Center, 2011):
The source made the active and inactive calls.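 The calls were made as follows: active = IC50 at or below 1000 nM for PAD4 enzyme inhibition; inactive = IC50 above 1000 nM.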

Target: Protein-arginine deiminase type-4 (Homo sapiens) (UniProt Q9UM07)
Assay: PAD4 enzyme inhibition potency, late-stage follow-up, biochemical, BAEE substrate, citrulline absorbance, 0-6 µM range (AID 588419)
Conditions: recombinant PAD4, BAEE citrulline colorimetric absorbance
Procedure, shortened: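 assay system = recombinant PAD4 | buffer or medium = Tris-HCl pH 7.6, CaCl2, DTT | reagent = 10 mM BAEE | compound dosing = Seven-point compound series spanning 0 to 6 µM | incubation = 15 min preincubation plus 15 min reaction, 37 °C | measured by = absorbance at 540 nm | read-out basis = IC50 from citrulline formation, quantified via citrulline standard curve | replication = duplicate dose-response curves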

Protein-arginine deiminase type-4 (Homo sapiens), sequence (Q9UM07 whole entry, looked up): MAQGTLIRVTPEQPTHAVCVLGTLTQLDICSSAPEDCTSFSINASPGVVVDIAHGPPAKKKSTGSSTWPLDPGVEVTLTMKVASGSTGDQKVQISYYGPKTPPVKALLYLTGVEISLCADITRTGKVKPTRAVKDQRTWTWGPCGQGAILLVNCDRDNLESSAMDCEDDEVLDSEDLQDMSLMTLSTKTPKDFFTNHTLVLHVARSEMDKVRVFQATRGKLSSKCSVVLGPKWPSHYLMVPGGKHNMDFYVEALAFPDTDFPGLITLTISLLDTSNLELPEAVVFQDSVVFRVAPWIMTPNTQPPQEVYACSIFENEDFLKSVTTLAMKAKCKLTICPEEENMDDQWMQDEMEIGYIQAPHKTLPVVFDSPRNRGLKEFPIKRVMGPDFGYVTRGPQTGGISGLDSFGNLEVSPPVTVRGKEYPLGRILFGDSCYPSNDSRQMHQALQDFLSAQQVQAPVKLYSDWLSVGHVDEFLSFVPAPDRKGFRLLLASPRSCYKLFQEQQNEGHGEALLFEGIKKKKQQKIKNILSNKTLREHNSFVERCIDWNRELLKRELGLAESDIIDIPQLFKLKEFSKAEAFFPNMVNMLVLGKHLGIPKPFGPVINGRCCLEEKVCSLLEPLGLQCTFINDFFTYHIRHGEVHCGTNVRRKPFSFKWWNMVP

COC1=C(I)C(=O)c2nc(C#N)ccc2C1=O
IC50: inactive
